Screens (PubChem BioAssay)
The list is not random: actives were taken first. Their share in the collection is about 2.6%.
SENP8 block-1 – blocks human SENP8 cleavage of Nedd8 substrate; Q96LD8; recombinant SENP8, Nedd8 substrate fluorescence; inhibition, % at 20 µM; hit rate 0.64% among 360,000; in the data active = inhibition mostly above about 40%, no sharp cut-off; inactive = mostly below about 27%
SENP8 block-2 – SENP8 protease inhibition | Q96LD8 | hit rate 1.2% among 330,000 | purified SENP8, Z-RLRGG-aminoluciferin cleavage, luminescence | inhibition, % at 10 µM; in the data active = inhibition above about 50%
SENP7 inh – blocks the human protease SENP7; AID 434973; inhibition, % at 5 µM; hit rate 1.5% among 330,000; Q9BQF6; recombinant SENP7, Z-RLRGG-aminoluciferin luminescence, 40 min;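 active = inhibition above about 50% at the single test dose, limit read from the data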
Target sequence (Q9BQF6 706-1050 limits assumed): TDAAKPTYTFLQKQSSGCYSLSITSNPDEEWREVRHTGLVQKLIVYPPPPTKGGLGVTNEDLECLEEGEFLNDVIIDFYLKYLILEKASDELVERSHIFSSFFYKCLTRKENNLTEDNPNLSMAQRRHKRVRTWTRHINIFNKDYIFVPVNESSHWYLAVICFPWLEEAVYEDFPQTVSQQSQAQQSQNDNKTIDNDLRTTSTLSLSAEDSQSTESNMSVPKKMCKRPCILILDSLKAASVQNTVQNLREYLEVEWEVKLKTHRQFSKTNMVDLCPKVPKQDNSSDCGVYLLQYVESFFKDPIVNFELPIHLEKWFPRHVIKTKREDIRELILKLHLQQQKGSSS
SENP1 FRET inh – inhibitors of human SENP1 SUMO protease catalytic domain; hit rate 0.21% among 360,000; inhibition, % at 10 µM; Q9P0U3; recombinant SENP1 catalytic domain, CyPet-SUMO1-YPet FRET cleavage; AID 624204;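 active = inhibition at least 30% at 10 µM, raw YFP signal under a set limit, fluorescence ratio 0.5 to 1.5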
Target sequence (Q9P0U3 419-644 limits assumed): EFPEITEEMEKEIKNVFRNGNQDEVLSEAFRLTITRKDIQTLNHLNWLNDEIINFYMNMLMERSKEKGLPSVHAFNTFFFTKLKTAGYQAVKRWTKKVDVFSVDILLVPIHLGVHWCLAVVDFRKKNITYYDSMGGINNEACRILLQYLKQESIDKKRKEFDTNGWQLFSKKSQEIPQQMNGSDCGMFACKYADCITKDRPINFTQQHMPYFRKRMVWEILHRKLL
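system = hSENP1 catalytic domain, recombinant | reagent = SFCypet-SUMO1-SFYpet substrate at 25 nM | doses = one dose per compound, 10 µM, 0.5% DMSO | incubation = enzyme reaction for 50 min at room temperature, dark | measured by = FRET, CFP and YFP emission | controls = no-enzyme low, enzyme-DMSO high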
Platelet DG rel – platelet dense granule release activity. human platelet-rich plasma, SFLLRN dense granule ATP release, luminescence. hit rate 0.22% among 300,000. inhibition, %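 (compounds screened at 7.5 µM in platelet-rich plasma)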;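 active = mean replicate score, as percent of positive control, at or above 50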
SENP6 block – SENP6 protease inhibition | inhibition, % at 10 µM | Q9GZR1 | Recombinant SENP6 catalytic domain, aminoluciferin luminescence | hit rate 1.8% among 330,000;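 active = inhibition above about 50% at the single tested dose, limit read from the data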
SENP8 conf – human SENP8 inhibition, confirmed | Recombinant SENP8, Z-RLRGG-aminoluciferin luminescence, 60 min | inhibition, % at 12.5 µM | AID 488912 | shares compounds with SENP7 inh | hit rate 40% among 6,200;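 active = mean inhibition across replicates above about 50%, limit read from the data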
SENP6 conf – human SENP6 inhibition, confirmed. shares compounds with SENP7 inh. recombinant SENP6, Z-RLRGG-aminoluciferin luminescence. inhibition, % at 12.5 µM. hit rate 58% among 6,200. AID 488915
SENP7 confirm – human SENP7 inhibition, confirmed. inhibition, % at 12.5 µM. AID 488917. recombinant SENP7, Z-RLRGG-aminoluciferin luminescence, 40 min. shares compounds with SENP7 inh. hit rate 69% among 6,200
Casp3 SENP sel – selectivity test for SENP inhibitors: human caspase-3 inhibition; shares compounds with SENP7 inh; purified caspase-3, Z-DEVD-aminoluciferin luminescence, 60 min; inhibition, % at 12.5 µM; hit rate 60% among 6,200;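 active = mean inhibition above about 50%, limit read from the data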
Luc interf – luminescence interference (SENP counter-screen) | shares compounds with SENP7 inh | Pre-incubated SENP8/Z-RLRGG-aminoluciferin, luciferase luminescence interference | inhibition, % at 12.5 µM | hit rate 39% among 6,200;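 active = mean inhibition above about 50% when retested at one dose, limit read from the data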
Hits are given with their value.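 Rule for the calls, unless noted: active = mean inhibition above about 50% in the one-dose retest (limit read from the data); inactive = the rest.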

`C=C(Cl)COc1ccc2c(CC)cc(=O)oc2c1` gave SENP8 block-1 inactive, SENP8 block-2 inactive, SENP7 inh 57, SENP1 FRET inh inactive, SENP6 block inactive, SENP8 conf inactive, SENP6 conf inactive, SENP7 confirm inactive, Casp3 SENP sel inactive and Luc interf inactive.
For O=C(CS(=O)(=O)c1ccccc1)Nc1ncc([N+](=O)[O-])s1 the results were SENP8 block-1 inactive, SENP8 block-2 inactive, SENP7 inh inactive, SENP1 FRET inh inactive, Platelet DG rel inactive and SENP6 block inactive.
Screening O=C1c2ccccc2C(c2nnnn2Cc2ccccc2)N1CCc1ccccc1F (stereo not given) returned SENP8 block-1 inactive and SENP1 FRET inh inactive.
For CCCCN1CC(=O)N2[C@H]3c4ccc(OC)cc4OC[C@@H]3[C@H](c3ccccc3)[C@]2(C)C1=O the results were SENP8 block-1 inactive, SENP8 block-2 inactive, SENP7 inh inactive, SENP1 FRET inh inactive and SENP6 block inactive.
Screening Cc1cccc(-n2ncc3c(N4CCOCC4)ncnc32)c1 returned SENP8 block-1 inactive, SENP8 block-2 70.4, SENP7 inh 78.6, SENP1 FRET inh inactive, Platelet DG rel inactive, SENP6 block 70.9, SENP8 conf 77.5, SENP6 conf 75.8, SENP7 confirm 90.8, Casp3 SENP sel 86.4 and Luc interf 60.7.
CC(=O)Nc1cc2ccccc2oc1=O was read as SENP8 block-1 inactive, SENP8 block-2 inactive, SENP7 inh inactive, SENP1 FRET inh inactive, Platelet DG rel inactive and SENP6 block inactive.
COc1ccc(CNC(=O)CCC(=O)Nc2cccnc2)cc1 was read as SENP8 block-1 inactive, SENP8 block-2 inactive, SENP7 inh inactive, SENP1 FRET inh inactive, Platelet DG rel inactive and SENP6 block inactive.
Screening COc1cccc(-c2nc3ccc([N+](=O)[O-])cc3o2)c1 returned SENP8 block-1 inactive, SENP8 block-2 inactive, SENP7 inh 95, SENP1 FRET inh inactive, Platelet DG rel inactive, SENP6 block inactive, SENP8 conf inactive, SENP6 conf 56, SENP7 confirm 73, Casp3 SENP sel inactive and Luc interf inactive.
O=C(NC1CCCC1)C(c1ccncc1)N(C(=O)c1ccco1)c1ccc(F)c(Cl)c1 (stereo not given) was read as SENP8 block-1 inactive, SENP8 block-2 inactive, SENP7 inh inactive, SENP1 FRET inh inactive, Platelet DG rel inactive and SENP6 block inactive.
Screening N/C(=N\OC(=O)Nc1ccccc1)c1ncc(C(F)(F)F)cc1Cl returned SENP8 block-1 inactive, SENP8 block-2 inactive, SENP7 inh inactive, SENP1 FRET inh inactive, Platelet DG rel inactive, SENP6 block 50, SENP8 conf 52, SENP6 conf inactive, SENP7 confirm 77, Casp3 SENP sel 69 and Luc interf 57.
Screening O=C(CCN1C(=O)S/C(=C\c2ccc(F)cc2)C1=O)Nc1ccc(C(=O)O)c(O)c1 returned SENP8 block-1 inactive, SENP8 block-2 74.8, SENP7 inh 60.4, SENP1 FRET inh inactive, Platelet DG rel inactive, SENP6 block 82.4, SENP8 conf 85.2, SENP6 conf 80.3, SENP7 confirm 81.3, Casp3 SENP sel inactive and Luc interf 79.0.
Screening Cc1ccsc1C(=O)OCc1cc(=O)n2ccsc2n1 returned SENP8 block-1 inactive, SENP8 block-2 inactive, SENP7 inh 57, SENP1 FRET inh inactive, SENP6 block 53, SENP8 conf inactive, SENP6 conf inactive, SENP7 confirm 82, Casp3 SENP sel 81 and Luc interf inactive.
Screening COC(=O)COc1ccc2c(=O)c(-c3ccccc3)coc2c1 returned SENP8 block-1 inactive, SENP8 block-2 inactive, SENP7 inh inactive, SENP1 FRET inh inactive, Platelet DG rel inactive and SENP6 block inactive.
`CCC(C(=O)Nc1cc(Cl)c(OC)cc1OC)c1ccccc1` (stereo not given) gave SENP8 block-1 inactive, SENP8 block-2 inactive, SENP7 inh inactive, SENP1 FRET inh inactive, Platelet DG rel inactive and SENP6 block inactive.
Cc1ccc(NC(=O)c2cc3ccccc3oc2=O)cc1S(=O)(=O)N(C)C was read as SENP8 block-1 inactive, SENP8 block-2 inactive, SENP7 inh 73.1, SENP1 FRET inh inactive, Platelet DG rel inactive, SENP6 block inactive, SENP8 conf inactive, SENP6 conf inactive, SENP7 confirm inactive, Casp3 SENP sel inactive and Luc interf inactive.
O=C(CN1CCC(n2nnc3cc(F)ccc32)CC1)NCCc1nc2ccccc2[nH]1 was read as SENP8 block-1 inactive, SENP8 block-2 inactive, SENP7 inh 52, SENP1 FRET inh inactive, Platelet DG rel inactive, SENP6 block inactive, SENP8 conf inactive, SENP6 conf inactive, SENP7 confirm inactive, Casp3 SENP sel inactive and Luc interf inactive.
COc1ccc(NC(=O)c2csc3c2CCCC3)cc1 was read as SENP8 block-1 inactive, SENP8 block-2 inactive, SENP7 inh 50, SENP1 FRET inh inactive, Platelet DG rel inactive, SENP6 block inactive, SENP8 conf inactive, SENP6 conf inactive, SENP7 confirm 75, Casp3 SENP sel inactive and Luc interf inactive.
COc1ccc(C(=O)Nc2nccs2)cc1 was read as SENP8 block-1 inactive, SENP8 block-2 inactive, SENP7 inh inactive, SENP1 FRET inh inactive, Platelet DG rel inactive, SENP6 block 52, SENP8 conf inactive, SENP6 conf inactive, SENP7 confirm 63, Casp3 SENP sel 64 and Luc interf inactive.
Screening CC(C)C[C@H](NC(=O)[C@@H](O)[C@H](N)Cc1ccccc1)C(=O)O returned SENP8 block-2 inactive, SENP7 inh inactive, Platelet DG rel inactive and SENP6 block inactive.
`CC(=O)Nc1ccc(Nc2cc(C(C)C)nc3c(-c4ccccc4)c(C)nn23)cc1` gave SENP8 block-1 inactive, SENP8 block-2 inactive, SENP7 inh inactive, SENP1 FRET inh inactive, Platelet DG rel inactive and SENP6 block inactive.
For COc1ccc(C2NC(=O)CS2)cc1OC (stereo not given) the results were SENP8 block-1 inactive, SENP8 block-2 inactive, SENP7 inh inactive, SENP1 FRET inh inactive, Platelet DG rel inactive and SENP6 block inactive.
Screening Cc1cc2c(cc1C)C(=O)NC(C)(C)C2 returned SENP8 block-1 inactive, SENP8 block-2 inactive, SENP7 inh 59, SENP1 FRET inh inactive, Platelet DG rel inactive, SENP6 block inactive, SENP8 conf inactive, SENP6 conf inactive, SENP7 confirm inactive, Casp3 SENP sel inactive and Luc interf inactive.
